Calls of active or inactive are those of the source. The rule behind the calls is not given here.
Columns and labels:
[1] = system: HCT-116; assay: Antiproliferative activity against human HCT116 cells incubated for 72 hrs by CCK8 assay; format: functional, cell-based
In short: (§1)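 HCT116, MCF-7 and A549 human cancer cell lines; antiproliferative activity read out by CCK8 assay. Evodiamine derivatives and camptothecin served as positive controls.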

[2] = system: MCF7; assay: Antiproliferative activity against human MCF7 cells incubated for 72 hrs by CCK8 assay; format: functional, cell-based; in short: as §1
[3] = system: A549; assay: Antiproliferative activity against human A549 cells incubated for 72 hrs by CCK8 assay; format: functional, cell-based; in short: as §1
[4] = target: T1, DNA topoisomerase 1 (Homo sapiens) (UniProt P11387); assay: Inhibition of Top1 (unknown origin) at 500 uM using supercoiled pBR322 plasmid DNA as substrate incubated for 15 mins by PI staining based agarose gel electrophoresis analysis
T1 sequence (whole entry): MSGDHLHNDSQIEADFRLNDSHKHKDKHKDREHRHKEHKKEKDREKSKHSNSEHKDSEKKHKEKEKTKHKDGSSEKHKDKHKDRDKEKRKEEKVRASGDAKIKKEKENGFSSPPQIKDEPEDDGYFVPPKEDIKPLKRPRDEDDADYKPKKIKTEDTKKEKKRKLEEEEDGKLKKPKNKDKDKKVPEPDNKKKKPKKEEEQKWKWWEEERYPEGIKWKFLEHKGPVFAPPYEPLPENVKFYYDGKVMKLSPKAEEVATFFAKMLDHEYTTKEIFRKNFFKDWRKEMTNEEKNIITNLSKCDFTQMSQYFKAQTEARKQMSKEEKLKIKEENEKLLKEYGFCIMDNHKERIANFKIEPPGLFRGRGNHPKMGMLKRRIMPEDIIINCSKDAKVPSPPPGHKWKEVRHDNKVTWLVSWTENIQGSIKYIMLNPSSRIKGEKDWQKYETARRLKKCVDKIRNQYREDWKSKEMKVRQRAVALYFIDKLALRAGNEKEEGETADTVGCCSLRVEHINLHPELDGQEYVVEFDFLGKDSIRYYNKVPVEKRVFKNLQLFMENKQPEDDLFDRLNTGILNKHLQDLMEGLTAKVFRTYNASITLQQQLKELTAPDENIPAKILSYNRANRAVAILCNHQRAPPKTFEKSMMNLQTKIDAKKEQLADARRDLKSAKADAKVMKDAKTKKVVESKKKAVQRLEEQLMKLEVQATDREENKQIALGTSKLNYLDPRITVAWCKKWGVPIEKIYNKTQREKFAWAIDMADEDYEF
In short: (§2)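 Top1 inhibition tested at 500, 250 and 125 μM, and over 27.9 to 250 μM for selected compounds.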

[5] = target: T1, DNA topoisomerase 1 (Homo sapiens); assay: Inhibition of Top1 (unknown origin) at 125 uM using supercoiled pBR322 plasmid DNA as substrate incubated for 15 mins by PI staining based agarose gel electrophoresis analysis; in short: as §2
[6] = target: T1, DNA topoisomerase 1 (Homo sapiens); assay: Inhibition of Top1 (unknown origin) at 83.3 uM using supercoiled pBR322 plasmid DNA as substrate incubated for 15 mins by PI staining based agarose gel electrophoresis analysis
[7] = target: T2, DNA topoisomerase II (Homo sapiens) (UniProt P11388+Q02880); assay: Inhibition of Top2 (unknown origin) at 50 uM using supercoiled pBR322 plasmid DNA as substrate incubated for 30 mins by PI staining based agarose gel electrophoresis analysis; format: protein assay
[8] = target: T2, DNA topoisomerase II (Homo sapiens); assay: Inhibition of Top2 (unknown origin) using supercoiled pBR322 plasmid as substrate incubated for 30 mins by PI staining based agarose gel electrophoresis analysis; format: protein assay
[9] = system: HCT-116; assay: Induction of apoptosis in human HCT116 cells assessed as apoptotic cells at 0.05 uM incubated for 48 hrs by AnnexinV-FITC/PI staining based flow cytometric analysis (reference value: 6.25 to 8.23%); format: functional
In short: (§3)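 HCT116 cells exposed to 0.05, 0.2 or 0.4 μM for 48 h. Apoptotic cells quantified by flow cytometry, n = 3.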

[10] = system: HCT-116; assay: Induction of apoptosis in human HCT116 cells assessed as apoptotic cells at 0.2 uM incubated for 48 hrs by AnnexinV-FITC/PI staining based flow cytometric analysis (reference value: 6.25 to 8.23%); format: functional; in short: as §3
[11] = system: HCT-116; assay: Induction of apoptosis in human HCT116 cells assessed as apoptotic cells at 0.4 uM incubated for 48 hrs by AnnexinV-FITC/PI staining based flow cytometric analysis (reference value: 6.25 to 8.23%); format: functional; in short: as §3
[12] = system: HCT-116; assay: Induction of cell cycle arrest in human HCT116 cells assessed as accumulation at G1 phase at 0.05 uM incubated for 24 hrs by propidium iodide staining based flow cytometry (reference value: 38.49 to 51.18%); format: functional
[13] = system: HCT-116; assay: Induction of cell cycle arrest in human HCT116 cells assessed as accumulation at G1 phase at 0.2 uM incubated for 24 hrs by propidium iodide staining based flow cytometry (reference value: 38.49 to 51.18%); format: functional
[14] = system: HCT-116; assay: Induction of cell cycle arrest in human HCT116 cells assessed as accumulation at G1 phase at 0.4 uM incubated for 24 hrs by propidium iodide staining based flow cytometry (reference value: 38.49 to 51.18%); format: functional
[15] = system: HCT-116; assay: Induction of cell cycle arrest in human HCT116 cells assessed as accumulation at G2 phase at 0.05 uM incubated for 24 hrs by propidium iodide staining based flow cytometry (reference value: 18.51 to 20.82%); format: functional
[16] = system: HCT-116; assay: Induction of cell cycle arrest in human HCT116 cells assessed as accumulation at G2 phase at 0.2 uM incubated for 24 hrs by propidium iodide staining based flow cytometry (reference value: 18.51 to 20.82%); format: functional
[17] = system: HCT-116; assay: Induction of cell cycle arrest in human HCT116 cells assessed as accumulation at G2 phase at 0.4 uM incubated for 24 hrs by propidium iodide staining based flow cytometry (reference value: 18.51 to 20.82%); format: functional
[18] = system: HCT-116; assay: Induction of cell cycle arrest in human HCT116 cells assessed as accumulation at S phase at 0.05 uM incubated for 24 hrs by propidium iodide staining based flow cytometry (reference value: 30.31 to 40.69%); format: functional
[19] = system: HCT-116; assay: Induction of cell cycle arrest in human HCT116 cells assessed as accumulation at S phase at 0.2 uM incubated for 24 hrs by propidium iodide staining based flow cytometry (reference value: 30.31 to 40.69%); format: functional
[20] = system: HCT-116; assay: Induction of cell cycle arrest in human HCT116 cells assessed as accumulation at S phase at 0.4 uM incubated for 24 hrs by propidium iodide staining based flow cytometry (reference value: 30.31 to 40.69%); format: functional
[21] = Drug metabolism in PBS buffer assessed as H2O2-mediated 3-Fluoro-10-hydroxy-14-methyl-8,13,13b,14-tetrahydro-7H-indolo[2',3':3,4]pyrido[2,1-b]quinazolin-5-one release rate at pH 7.4 incubated for 8 hrs in presence of 0.05 mM H2O2 by HPLC analysis; format: physicochemical; settings: pH 7.4, 8 h
In short: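 Release of the parent compound after treatment with H2O2 at varied concentrations, including 0.05 mM, in PBS pH 7.4. Analysed by HPLC.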

[22] = Drug metabolism in human HCT116 cells assessed as 3-Fluoro-10-hydroxy-14-methyl-8,13,13b,14-tetrahydro-7H-indolo[2',3':3,4]pyrido[2,1-b]quinazolin-5-one release at 0.2 mM by UPLC-QTOF/MS analysis relative to control; format: ADME, cell-based; settings: hct-116, 200 µM, TDE = time-dependent effect
[23] = Metabolic stability in mouse liver microsomes assessed as half life at 1 uM preincubated with compound followed by NADPH addition measured upto 45 mins by LC-MS/MS analysis; format: ADME, Microsome
In short: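 In vitro stability in liver microsomes; terminal half-life determined.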

[24] = system: HCT-116; assay: Induction of apoptosis in human HCT116 cells incubated for 48 hrs by AnnexinV-FITC/PI staining based flow cytometric analysis; format: functional, cell-based
[25] = Drug metabolism in human HCT116 cells assessed as 3-Fluoro-10-hydroxy-14-methyl-8,13,13b,14-tetrahydro-7H-indolo[2',3':3,4]pyrido[2,1-b]quinazolin-5-one release by measuring parent compound retention time incubated for 8 hrs by UPLC-QTOF/MS analysis; format: ADME, cell-based; settings: hct-116, 8 h
In short: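 Compounds incubated with HCT116 cells; culture media analysed by HPLC after 8, 48 and 72 h. Relative release rate taken from relative peak areas; parent and product identified by retention time.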

[26] = Inhibition of porcine brain tubulin polymerization measured at 1 min interval for 15 to 30 mins by spectrophotometric method; design: species or system Sus scrofa
[27] = Homo sapiens, HCT-116, 72 h, read-out: IC50
[28] = Homo sapiens, MCF7, 72 h, read-out: IC50
[29] = Homo sapiens, A549, 72 h, read-out: IC50

Structure (SMILES)	IC50 [1, 27] [nM]	IC50 [2, 28] [nM]	IC50 [3, 29] [nM]	inhibition [4]	inhibition [5]	inhibition [7]	other results
CN1c2ccccc2C(=O)N2CCc3c([nH]c4ccc(B5OC(C)(C)C(C)(C)O5)cc34)C21 (stereo not given)	220	390	170				
CN1c2ccc(F)cc2C(=O)N2CCc3c([nH]c4ccc(B5OC(C)(C)C(C)(C)O5)cc34)C21 (stereo not given)	170	960	110				
CN1c2ccccc2C(=O)N2CCc3c([nH]c4ccc(OCc5ccc(B6OC(C)(C)C(C)(C)O6)cc5)cc34)C21 (stereo not given)	100	160	390				
CC[C@@]1(O)C(=O)OCc2c1cc1n(c2=O)Cc2cc3ccccc3nc2-1 [CAMPTOTHECIN]	9	84	39				
CC(=O)Oc1ccc(CCl)cc1							IC50 ([1]; hct-116): Not Active; IC50 ([2]; mcf7): Not Active; IC50 ([3]; a549): Not Active
CN1c2ccccc2C(=O)N2CCc3c(n(C(=O)OC(C)(C)C)c4ccc(OCc5ccc(B6OC(C)(C)C(C)(C)O6)cc5)cc34)C21 (stereo not given)	4180	4130	3440				
CN1c2ccc(F)cc2C(=O)N2CCc3c([nH]c4ccc(B(O)O)cc34)C21 (stereo not given)	63	94	40	Active			

Continued, in another order:

IC50 [1, 27] [nM]	IC50 [2, 28] [nM]	IC50 [3, 29] [nM]	inhibition [4]	inhibition [5]	inhibition [7]	Structure (SMILES)	other results
41	32	44	Active	Active	Active	CN1c2ccc(F)cc2C(=O)N2CCc3c([nH]c4ccc(OC(=O)OCc5ccc(B(O)O)cc5)cc34)C21 (stereo not given)	inhibition [6]: Active; inhibition [8]: Active; Activity [9]: 44.4%; Activity [10]: 54.28%; Activity [11]: 64.47%; Activity [12]: 14.09%; Activity [13]: 7.6%; Activity [14]: 5.41%; Activity [15]: 29.47%; Activity [16]: 43.45%; Activity [17]: 51.23%; Activity [18]: 56.44%; Activity [19]: 48.96%; Activity [20]: 43.36%; Drug metabolism [21]: Dose-dependent effect; Drug metabolism [22]: Tde; half-life at 1 µM [23]: 44.4 s; Activity [24]: Dose-dependent effect; Retention_time [25]: 8.6 min
52	140	130	Active	Active	Active	CN1c2ccccc2C(=O)N2CCc3c([nH]c4ccc(OC(=O)OCc5ccc(B(O)O)cc5)cc34)C21 (stereo not given)	IC50 [26]: 25700 nM
120	110	74	Active	Active	Active	CN1c2ccccc2C(=O)N2CCc3c([nH]c4ccc(OCc5ccc(B(O)O)cc5)cc34)C21 (stereo not given)	

— ChEMBL document CHEMBL4602706, “Natural Product Evodiamine with Borate Trigger Unit: Discovery of Potent Antitumor Agents against Colon Cancer” (ACS Med Chem Lett, 2020)
